Test results: ChEMBL document CHEMBL3098016, “Biphenyl derivatives incorporating urea unit as novel VEGFR-2 inhibitors: design, synthesis and biological evaluation” (Bioorg Med Chem, 2014)
Values belong to the molecule of their own block, whether it stands above or below them.

Tests used:
[1] = target: Vascular endothelial growth factor receptor 2 (Homo sapiens, UniProt P35968); assay: Inhibition of VEGFR2 (unknown origin) after 30 mins by HTRF assay
LoVo = assay: Antiproliferative activity against human LoVo cells after 48 hrs by MTT assay
K562 = assay: Antiproliferative activity against human K562 cells after 48 hrs by MTT assay; conditions: K562, 48 h
[2] = Antiproliferative activity against human SH-SY5Y cells after 48 hrs by MTT assay
[3] = Antiproliferative activity against human SGC7901 cells after 48 hrs by MTT assay; conditions: SGC-7901, 48 h
MDA-MB-231 = assay: Antiproliferative activity against human MDA-MB-231 cells after 48 hrs by MTT assay; type: functional, cell-based; conditions: MDA-MB-231, 48 h
Procedure, shortened: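 Cells in exponential growth plated at 1 × 10⁴ cells/well and incubated 24 h at 37 °C. Compounds were then added at various concentrations for 48 h. MTT (5 mg/mL) was added, followed by 4 h at 37 °C. Supernatant was removed and formazan dissolved in DMSO, with absorbance read at 490 nm. IC50 in µM.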

Sequence of Vascular endothelial growth factor receptor 2 (P35968 whole entry): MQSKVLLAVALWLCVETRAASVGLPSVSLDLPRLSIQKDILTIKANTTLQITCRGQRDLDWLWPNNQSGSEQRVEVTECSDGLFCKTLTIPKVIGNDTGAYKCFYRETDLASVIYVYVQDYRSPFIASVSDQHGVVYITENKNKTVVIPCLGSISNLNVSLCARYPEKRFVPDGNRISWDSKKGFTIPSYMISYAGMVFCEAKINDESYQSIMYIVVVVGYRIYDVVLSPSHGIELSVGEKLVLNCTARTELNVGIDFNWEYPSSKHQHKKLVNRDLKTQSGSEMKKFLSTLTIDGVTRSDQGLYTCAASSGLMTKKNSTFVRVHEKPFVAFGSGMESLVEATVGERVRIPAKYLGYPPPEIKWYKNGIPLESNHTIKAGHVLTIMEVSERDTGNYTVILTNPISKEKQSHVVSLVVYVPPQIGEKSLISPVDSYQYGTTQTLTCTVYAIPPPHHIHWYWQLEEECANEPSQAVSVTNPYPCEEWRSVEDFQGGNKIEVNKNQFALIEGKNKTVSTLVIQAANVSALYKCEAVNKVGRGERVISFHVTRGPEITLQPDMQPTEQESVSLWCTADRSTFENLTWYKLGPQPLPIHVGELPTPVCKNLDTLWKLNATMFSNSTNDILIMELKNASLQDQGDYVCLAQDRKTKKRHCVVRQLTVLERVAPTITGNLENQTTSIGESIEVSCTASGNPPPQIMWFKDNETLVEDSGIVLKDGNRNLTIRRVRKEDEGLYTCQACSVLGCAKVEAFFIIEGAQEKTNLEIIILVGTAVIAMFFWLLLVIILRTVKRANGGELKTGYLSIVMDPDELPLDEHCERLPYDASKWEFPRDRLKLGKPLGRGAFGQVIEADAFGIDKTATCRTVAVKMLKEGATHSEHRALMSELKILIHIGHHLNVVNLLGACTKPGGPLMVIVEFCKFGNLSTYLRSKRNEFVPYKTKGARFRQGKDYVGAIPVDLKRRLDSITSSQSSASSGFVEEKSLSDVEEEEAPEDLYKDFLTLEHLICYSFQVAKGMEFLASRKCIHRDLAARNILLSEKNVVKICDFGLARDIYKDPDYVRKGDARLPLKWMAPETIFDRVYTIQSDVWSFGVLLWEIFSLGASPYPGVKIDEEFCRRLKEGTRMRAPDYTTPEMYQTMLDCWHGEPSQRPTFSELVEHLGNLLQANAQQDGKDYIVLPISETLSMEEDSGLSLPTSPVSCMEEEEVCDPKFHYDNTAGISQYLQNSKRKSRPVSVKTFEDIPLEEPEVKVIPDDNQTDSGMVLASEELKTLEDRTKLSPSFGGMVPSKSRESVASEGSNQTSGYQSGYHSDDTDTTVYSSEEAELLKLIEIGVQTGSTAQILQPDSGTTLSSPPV

SMILES: CCN(CC)CCOc1ccc(NC(=O)Nc2cc(OC)c(OC)c(-c3ccc(C(C)=O)c(OC)c3)c2)cc1
- IC50 [1]: > 0.3 µM

SMILES: COc1cc(-c2cc(NC(=O)Nc3ccc(OCCN(C)C)cc3C)cc(OC)c2OC)ccc1C(C)=O
- IC50 [1]: > 0.3 µM

SMILES: COc1cc(-c2cc(NC(=O)Nc3cc(OCCN4CCCCC4)ccc3C)cc(OC)c2OC)ccc1C(C)=O
- IC50 [1]: > 0.3 µM

SMILES: CCN(CC)CCOc1ccc(NC(=O)Nc2cc(OC)c(OC)c(-c3ccc(/C(C)=N/O)c(OC)c3)c2)c(C)c1
- IC50 [1]: > 0.3 µM

SMILES: CNC(=O)c1cc(Oc2ccc(NC(=O)Nc3ccc(Cl)c(C(F)(F)F)c3)cc2)ccn1 [SORAFENIB]
- IC50 (LoVo): 6.56 µM
- IC50 (MDA-MB-231): 35 µM
- IC50 (K562): 0.86 µM
- IC50 [2]: 5.73 µM
- IC50 [3]: 101 µM

Second part, led by results:

- IC50 [1]: > 0.3 µM
SMILES: COc1cc(-c2cc(NC(=O)Nc3ccc(OCCN(C)C)cc3)cc(OC)c2OC)ccc1C(C)=O

- IC50 [1]: > 0.3 µM
SMILES: COc1cc(-c2cc(NC(=O)Nc3ccc(OCCN4CCOCC4)cc3)cc(OC)c2OC)ccc1C(C)=O

- IC50 (LoVo): 11.1 µM
- IC50 (K562): 2.23 µM
SMILES: COc1cc(-c2cc(NC(=O)Nc3ccc(OCCCN4CCOCC4)cc3)cc(OC)c2OC)ccc1C(C)=O
- IC50 [2]: 10.4 µM
- IC50 [3]: 80.9 µM
